Data: ChEMBL document CHEMBL3227959, “2'-O-Acyl-6-thioinosine cyclic 3',5'-phosphates as prodrugs of thioinosinic acid” (J Med Chem, 1979)
Active and inactive are the calls of the source. No cut-off for these calls is given here.

Columns and labels:
S49 [1] = assay: Cytotoxicity against wild type mouse S49 cells assessed as growth inhibition after 72 hrs by trypan blue exclusion assay; format: functional, cell-based; details: S49, 72 h
Outline: (§1)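 S49 mouse T-lymphoma cells, pre-grown 24 h to keep growth exponential and asynchronous, were plated at 10^5 cells/mL in complete Dulbecco's modified Eagle medium. Agents were added in 30 mM NaHCO3. After 72 h at 37 °C, cells were counted by Coulter counter. Initial density was subtracted and growth expressed as a fraction of drug-free wells. EC50 was read from the percent-inhibition versus concentration plot, reported as mean ± SE. Trypan blue was used to check cytolysis.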

S49 [2] = assay: Cytotoxicity against HGPRTase-deficient mouse S49 cells assessed as growth inhibition after 72 hrs by trypan blue exclusion assay; format: functional, cell-based; details: S49, 72 h; outline: as §1
[3] = Drug degradation in Eagle's medium containing 10 % heat-inactivated horse serum assessed as parent compound after 3 days by reverse-phase liquid chromatography; format: physicochemical; details: read-out: Stability
Outline: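 Agent at 0.5 mM was incubated without cells for 3 days at 37 °C in Dulbecco's modified Eagle medium with 10% heat-inactivated horse serum. Aliquots were diluted 5:1 with methanol, filtered (0.45 μm), and analysed by reverse-phase C18 LC.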

S49 [4] = assay: Cytotoxicity against HGPRTase-, protein kinase- and phosphodiesterase-deficient mouse S49 cells assessed as growth inhibition; format: functional, cell-based; outline: as §1
S49 [5] = assay: Cytotoxicity against HGPRTase-deficient mouse S49 cells assessed as growth inhibition in presence of theophylline
S49 [6] = assay: Cytotoxicity against HGPRTase-deficient mouse S49 cells assessed as growth inhibition in presence of 4-(3-butoxy-4-methoxybenzyl)-2-imidazolone
S49 [7] = assay: Cytotoxicity against HGPRTase-deficient mouse S49 cells assessed as growth inhibition at 500 uM after 20 to 49 hrs by time-course study in presence of theophylline; format: functional, cell-based
Outline: (§2)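 Growth of HGPRTase-deficient S49 cells was followed over time with 0.5 mM agent, compared with drug-free cultures. The cAMP comparator was given with 0.2 mM theophylline.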

S49 [8] = assay: Cytotoxicity against HGPRTase-deficient mouse S49 cells assessed as growth inhibition at 500 uM after 20 to 49 hrs by time-course study; format: functional, cell-based; outline: as §2
S49 [9] = assay: Cytotoxicity against HGPRTase-deficient mouse S49 cells assessed as growth inhibition at 100 uM after 72 hrs by trypan blue exclusion assay; format: functional, cell-based; outline: as §1
S49 [10] = assay: Cytotoxicity against wild type mouse S49 cells assessed as growth inhibition at 200 uM after 72 hrs by trypan blue exclusion assay; format: functional; details: S49, 72 h, read-out: GI; outline: as §1
S49 [11] = assay: Cytotoxicity against wild type mouse S49 cells assessed as growth inhibition after 24 hrs by time-course study; format: functional, cell-based
S49 [12] = assay: Cytotoxicity against HGPRTase-deficient mouse S49 cells assessed as growth inhibition at 1000 uM after 72 hrs by trypan blue exclusion assay; format: functional, cell-based; outline: as §1
S49 [13] = assay: Cytotoxicity against HGPRTase- and protein kinase-deficient mouse S49 cells assessed as growth inhibition; format: functional, cell-based; outline: as §1
S49 [14] = assay: Cytotoxicity against HGPRTase- and protein kinase-deficient mouse S49 cells assessed as growth inhibition at 1 mM; format: functional, cell-based; outline: as §1

Row | Compound | EC50 (S49 [1]) | EC50 (S49 [2]) | other results
1 | CCCCCCCCCCCCCCCC(=O)O[C@@H]1[C@@H]2OP(=O)(O)OC[C@H]2O[C@H]1n1cnc2c(=S)[nH]cnc21 | 6 µM | 65 µM | remaining at 72 h [3]: 20%; growth inhibition (GI) (S49 [4]): Active; growth inhibition (GI) (S49 [5]): Active; growth inhibition (GI) (S49 [6]): Active
2 | CC(=O)O[C@@H]1[C@@H]2OP(=O)(O)OC[C@H]2O[C@H]1n1cnc2c(=S)[nH]cnc21 | 210 µM | 655 µM | 
3 | CCCC(=O)Nc1ncnc2c1ncn2[C@@H]1O[C@@H]2COP(=O)(O)O[C@H]2[C@H]1OC(=O)CCC |  |  | growth inhibition (GI) (S49 [7]): Active; growth inhibition (GI) (S49 [8]): Active
4 | CC(C)(C)C(=O)O[C@@H]1[C@@H]2OP(=O)(O)OC[C@H]2O[C@H]1n1cnc2c(=S)[nH]cnc21 | 33 µM | 237 µM | 
5 | CCCCCCCCCCCC(=O)O[C@@H]1[C@@H]2OP(=O)(O)OC[C@H]2O[C@H]1n1cnc2c(=S)[nH]cnc21 | 10 µM | 109 µM | 
6 | CCCCCCCCCCCC(=O)O |  |  | growth inhibition (GI) (S49 [9]): inactive
7 | CCCCCC(=O)O[C@@H]1[C@@H]2OP(=O)(O)OC[C@H]2O[C@H]1n1cnc2c(=S)[nH]cnc21 | 10 µM | 210 µM | 
8 | O=P1(O)OC[C@H]2O[C@@H](n3cnc4c(=S)[nH]cnc43)[C@H](O)[C@@H]2O1 | 200 µM | > 1000 µM | inhibition of growth at 200 µM (S49 [10]): 40%
9 | CCCCCC(=O)O [HEXANOATE] |  | > 1000 µM | 
10 | CCCCCCCCCCCCCCCCCCCCCC(=O)O[C@@H]1[C@@H]2OP(=O)(O)OC[C@H]2O[C@H]1n1cnc2c(=S)[nH]cnc21 |  | 120 µM | 
11 | Sc1ncnc2nc[nH]c12 [MERCAPTOPURINE ANHYDROUS] | 8 µM | > 1000 µM | growth inhibition (GI) (S49 [11]): Active
12 | CC(C)C(=O)O |  |  | growth inhibition (GI) (S49 [12]): inactive
13 | CC(C)C(=O)O[C@@H]1[C@@H]2OP(=O)(O)OC[C@H]2O[C@H]1n1cnc2c(=S)[nH]cnc21 | 23 µM | 479 µM | 
14 | OC[C@H]1O[C@@H](n2cnc3c(S)ncnc32)[C@H](O)[C@@H]1O [THIOINOSINE] | 0.25 µM | 400 µM | 
15 | CCCC(=O)O[C@@H]1[C@@H]2OP(=O)(O)OC[C@H]2O[C@H]1n1cnc2c(=S)[nH]cnc21 | 137 µM | 426 µM | EC50 (S49 [13]): 250 µM
16 | CCCCCCCCCCCCCCCC(=O)O [PALMITIC ACID] |  | 500 µM | 
17 | CCCC(=O)O[C@@H]1[C@@H]2OP(=O)(O)OC[C@H]2O[C@H]1n1cnc2c(N)ncnc21 |  |  | growth inhibition (GI) (S49 [14]): inactive
